CHO parental Ca = counter-screen: ATP calcium response change in parental CHO cells; parental CHO-K1, ATP-induced calcium, Fluo-8 fluorescence; inhibition, % at 5.6 µM; 0.63% of 330,000 active; AID 463079;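 active = inhibition above that plate's mean sample inhibition plus 3 SD, cut at about 26% in these data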
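Test system: parental CHO cells; detection: calcium-sensitive Fluo-8 fluorescence; evaluation: percent inhibition of calcium signal; also added: ATP as calcium-mobilizing challenge; repeats: one well per compound; control set: ATP-challenged DMSO wells low, unchallenged DMSO wells high; compound: single nominal dose of 5.6 µM per compound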
MPTP inh = permeability transition pore inhibition; isolated mouse mitochondria, Ca2+ swelling absorbance, 30 min; inhibition, % at 10 µM; 1.4% of 360,000 active; AID 602449;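 active = inhibition of 50% or more, scaled per plate between neutral and stimulator controls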
GPR7 antagonist = human neuropeptides B/W receptor 1 antagonism | P48145 | GPR7-expressing cells, fluorescence antagonist assay | inhibition, % at 4.4 µM | 1.1% of 290,000 active | AID 1861; in the data active = inhibition above about 16%, passing the limit was not always enough;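 note: cells stimulated with the agonist NPW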
Target sequence (P48145 whole entry, looked up): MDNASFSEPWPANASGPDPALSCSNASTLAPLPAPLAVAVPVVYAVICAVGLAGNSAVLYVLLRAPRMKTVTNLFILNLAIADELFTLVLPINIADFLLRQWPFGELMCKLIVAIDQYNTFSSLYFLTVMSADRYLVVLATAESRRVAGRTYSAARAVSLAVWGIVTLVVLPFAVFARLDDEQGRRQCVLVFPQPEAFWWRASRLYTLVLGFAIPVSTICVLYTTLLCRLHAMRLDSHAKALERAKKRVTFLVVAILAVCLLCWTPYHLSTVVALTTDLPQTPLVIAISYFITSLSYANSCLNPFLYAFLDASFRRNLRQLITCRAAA
OX1R antag-1 = blocks the human orexin 1 receptor | inhibition, % at 5 µM | CHO/OX1R cells, Fluo-8 calcium fluorescence, orexin A | AID 434989 | 0.43% of 330,000 active;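 active = inhibition above its plate's threshold, mean inhibition of all tested compounds on the plate plus 3 SD, cut at about 37% in these data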
OX1R antag-2 = antagonists of human orexin 1 receptor (OX1R); inhibition, % at 6.6 µM; O43613; 1.8% of 330,000 active; OX1R-expressing cells, FRET antagonist read-out; in the data active = inhibition mostly above about 38%, no sharp cut-off; inactive = mostly below about 40%
GPR7 antag conf = confirmation of human GPR7 antagonists; shares compounds with GPR7 antagonist; GPR7-expressing cells, calcium fluorescence antagonist mode; inhibition, % at 4.4 µM; 52% of 2,400 active; in the data active = inhibition above about 24%;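 note: stimulated with the GPR7 agonist NPW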
MCHR1 antag = antagonizes human MCHR1, a GPR7 antagonist counter-screen; shares compounds with GPR7 antagonist; MCHR1-expressing cells, fluorescence antagonist assay; inhibition, % at 4.4 µM; 62% of 2,400 active; AID 2148; in the data active = inhibition above about 22%
Large screens that a line does not name were inactive (follow-up assays come after a bar, where shown). Rows were chosen to be rich in hits. Some 3.8% of all compounds tested hit in one or more screens of this group.

NC(=O)C1CCN(c2nc3ccccc3nc2NS(=O)(=O)c2ccc(Br)cc2)CC1	none (no result: GPR7 antagonist)
CCc1ccc(NC(=O)C(CC)c2ccccc2)cc1 (configuration not stated)	CHO parental Ca 39, GPR7 antagonist 31 | GPR7 antag conf 58 | MCHR1 antag 60
CCOC(=O)c1oc2ccccc2c1NC(=O)c1cccc(OC)c1	none
COc1ccccc1N1CCN(S(=O)(=O)c2ccc3c(c2)oc(=O)n3C)CC1	GPR7 antagonist 30 | GPR7 antag conf inactive | MCHR1 antag inactive
COc1cccc(OCc2cc(C(=O)NCc3cnc4ccccn34)no2)c1	GPR7 antagonist 30 | GPR7 antag conf 33 | MCHR1 antag 48
CCOCCOC(=O)c1ccc(-n2cncn2)nc1	none
Cc1cc(C)cc(NC(=O)CCc2ccc(C)o2)c1	GPR7 antagonist 29 | GPR7 antag conf inactive | MCHR1 antag inactive
CCN1C(=O)c2ccc(C(=O)O)cc2C1=O	none
COCCOC1CCN(C(=O)c2cc(COc3ccc(-n4cncn4)cc3)on2)CC1	none
CCC[C@@H](CNC)NC[C@H](Cc1ccccc1)NCCCCc1ccccc1	GPR7 antagonist 41 | GPR7 antag conf 51 | MCHR1 antag 71
COC(=O)C1CN(C(=O)COc2ccc(C)cc2)c2ccccc2O1 (configuration not stated)	none
COc1cc(C(=O)N/N=C/c2coc3ccc(Cl)cc3c2=O)ccc1O	GPR7 antagonist 31 | GPR7 antag conf inactive | MCHR1 antag inactive
Clc1ccc(C(c2nnnn2CCc2ccccc2)N2CCSCC2)cc1 (configuration not stated)	GPR7 antagonist 28 | GPR7 antag conf 31 | MCHR1 antag 41
CCOc1ccc(NC(=O)c2ccc3c(=O)n(-c4ccc(OC)cc4OC)c(=S)[nH]c3c2)cc1	GPR7 antagonist 24 | GPR7 antag conf 44 | MCHR1 antag 65
CCOc1ncccc1C(=O)N1CCN(c2cccc(C)c2C)CC1	GPR7 antagonist 28 (no result: CHO parental Ca, OX1R antag-1, OX1R antag-2) | GPR7 antag conf inactive | MCHR1 antag 34
CCOC(=O)C1CCN(C(=O)c2ccc3c(c2)NC(=O)/C(=C\c2ccc(C)cc2)S3)CC1	GPR7 antagonist 33 | GPR7 antag conf inactive | MCHR1 antag 46
CCCN(CCC)C1=CC(=[N+]2CCCC2)CC(C)(C)C1	GPR7 antagonist 52 | GPR7 antag conf 58 | MCHR1 antag 51
CCOc1ccc(-n2c(-c3ccccc3)c[n+]3c2CCCCC3)cc1	GPR7 antagonist 29 | GPR7 antag conf 47 | MCHR1 antag 45
OC(CNCC1CCCO1)Cn1c2ccc(Cl)cc2c2cc(Cl)ccc21 (configuration not stated)	GPR7 antagonist 53 | GPR7 antag conf 53 | MCHR1 antag 54
O=C1c2ccc3c4c(ccc(c24)C(=O)N1CCCCO)C(=O)N(CCCCO)C3=O	none (no result: CHO parental Ca, OX1R antag-1, OX1R antag-2)
COc1cccc(C(=O)Nc2cccc(-c3nc4ncccc4o3)c2C)c1	none
N#Cc1ccc(C(=O)CN2CCN(c3ccccc3)CC2)cc1	none
Cc1ccc(C(=O)Nc2ccc3c(c2)nc2n3CCSC2)cc1	none
CCOc1ccc(C(=O)/C=C/c2ccc(SC)cc2)cc1	GPR7 antagonist 37 | GPR7 antag conf 41 | MCHR1 antag 45
O=C(Nc1ccccc1O)c1ccc2c(c1)C(=O)N(c1ccccc1)C2=O	none (no result: CHO parental Ca, OX1R antag-1, OX1R antag-2)
COC(=O)C[C@@H]1C=C[C@@H](NC(=O)c2ccccc2F)[C@@H](CO)O1	none (no result: CHO parental Ca, GPR7 antagonist, OX1R antag-1, OX1R antag-2)
O=C(CSc1nc2ccc(NC(=O)c3ccccc3C(=O)O)cc2s1)Nc1ccc(F)c([N+](=O)[O-])c1	GPR7 antagonist 26 | GPR7 antag conf 26 | MCHR1 antag 66
CC(C)NC(=O)COC(=O)c1ccc(Oc2ccccc2)cc1	GPR7 antagonist 28 | GPR7 antag conf inactive | MCHR1 antag 35
CC(C)CCc1noc(CN(C)CCC2CCOCC2)n1	none
CCC(C(=O)Nc1cccc(C(F)(F)F)c1)c1ccccc1 (configuration not stated)	GPR7 antagonist 28 | GPR7 antag conf inactive | MCHR1 antag 47
Cc1cc(Cl)ccc1OCC(O)CNCCc1ccc(S(N)(=O)=O)cc1 (configuration not stated)	GPR7 antagonist 68 | GPR7 antag conf 66 | MCHR1 antag 73
N#Cc1ccccc1S(=O)(=O)Nc1ccc2c(c1)OCCO2	none
O=S(=O)(NCc1cccnc1)c1ccc2c(c1)OCCO2	GPR7 antagonist 23 | GPR7 antag conf inactive | MCHR1 antag inactive
Cc1ccc2nc(SCC(=O)Nc3cc(C(C)(C)C)nn3-c3ccccc3)[nH]c2c1	none
Cc1ccc(NS(=O)(=O)c2ccc(C(=O)OCC(=O)Nc3cc(C)on3)cc2)cc1	GPR7 antagonist 26 (no result: CHO parental Ca, OX1R antag-1, OX1R antag-2) | GPR7 antag conf 38 | MCHR1 antag 52
CCOc1ccc(N(C)S(=O)(=O)c2cc(-c3cc(C)no3)ccc2OC)cc1	none
O=C(Cc1csc(NC(=O)Nc2cccc(Cl)c2)n1)NCc1ccccn1	none (no result: GPR7 antagonist)
COc1cccc(OCc2cc(C(=O)NCc3ccccn3)no2)c1	none
CCOc1ccc(N(C)S(=O)(=O)c2cc(-c3cc(C)no3)ccc2C)cc1	GPR7 antagonist 32 | GPR7 antag conf inactive | MCHR1 antag 74
O=C(/C=C/c1ccc(Cl)c([N+](=O)[O-])c1)Nc1ccc(NC(=O)c2ccco2)cc1	none (no result: CHO parental Ca, OX1R antag-1, OX1R antag-2)
COc1ccc(NC(=O)CN2CCC(C(N)=O)(N3CCCCC3)CC2)c(OC)c1	none
O=C(Nc1ccccc1[N+](=O)[O-])C1COc2ccccc2O1 (configuration not stated)	none
O=C(N/N=C/c1cccc(OC(=O)c2ccco2)c1)c1ccc(F)cc1	GPR7 antagonist 22 | GPR7 antag conf inactive | MCHR1 antag 23
CNC(=O)C1C2C=CC3(O2)C1C(=O)N(C1CC1)C3C(=O)NCc1ccc(OC)cc1 (configuration not stated)	GPR7 antagonist 25 | GPR7 antag conf inactive | MCHR1 antag inactive
Clc1ccc(CN2CCc3c([nH]c4ccccc34)C2)cc1Cl	GPR7 antagonist 53 | GPR7 antag conf 73 | MCHR1 antag 33
COc1ccc(-c2nc(C(F)(F)F)c(OC)o2)cc1OC	none
COC(=O)C1CCN(C(=O)COC(=O)CNS(=O)(=O)c2ccc(SC)c([N+](=O)[O-])c2)CC1	none (no result: GPR7 antagonist)
Cc1ccc(-n2cccc2/C=C2/C(=N)N3C(=NC2=O)SN=C3S(C)(=O)=O)cc1	none
COC(=O)CSc1nc2ccc(NC(=O)CSc3nnnn3Cc3ccccc3)cc2s1	CHO parental Ca 51, GPR7 antagonist 37, OX1R antag-1 51 | GPR7 antag conf 64 | MCHR1 antag 55
CCOc1ccc(S(=O)(=O)N2CCN(Cc3ccccc3)CC2)cc1	GPR7 antagonist 28 | GPR7 antag conf inactive | MCHR1 antag 28

Bioassay records deposited in PubChem by several laboratories.
